{
  "source": "paper PMC9044438",
  "about": "(Cell reports, 2022)",
  "test_system": "HCT116 cells",
  "experiment": "RNA-seq of nuclear RNA from HCT116 cells electroporated with peptide",
  "type": "cell-based, human",
  "details": "10 μM Nutlin-3a, 3 h, versus DMSO",
  "method_in_brief": "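HCT116 cells were trypsinized and electroporated with 0 or 10 μM peptide into antibiotic-free McCoy's 5A (serum-free in the second run). They then went to medium with 0.1% DMSO or 10 μM Nutlin-3a, plus 200 nM peptide in peptide wells, for 3 h at 37°C. Nuclei were isolated in 0.5% NP-40 lysis buffer, and nuclear RNA was TRIzol-extracted with extra phenol/chloroform cleanup.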",
  "data": [
    {"smiles": "COc1ccc(C2=N[C@@H](c3ccc(Cl)cc3)[C@@H](c3ccc(Cl)cc3)N2C(=O)N2CCNC(=O)C2)c(OC(C)C)c1", "note": "[Nutlin-3a]", "values": [
      {"measurement": "expression of p53 target genes", "value": "induced expression of p53 target genes"}
    ]}
  ]
}
